In ChEMBL document CHEMBL1811814, “Synthesis and evaluation of indole, pyrazole, chromone and pyrimidine based conjugates for tumor growth inhibitory activities--development of highly efficacious cytotoxic agents” (Eur J Med Chem, 2010):

What was measured:
Assay type in all cases: functional
Malme-3M [1] = assay: Growth inhibition of human MALME-3M cells assessed tumor cell growth at 10^-5 M; set-up: scale not given: the % may be the effect or the level left
Method in brief: (§1)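 NCI 60-human-tumor-cell-line panel screen. Each compound was tested at a single concentration of 10^-5 M, and percent growth of tumor cells was recorded for each cell line. Growth inhibition was expressed from these percent-growth values.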

SF-295 [2] = assay: Growth inhibition of human SF295 cells assessed tumor cell growth at 10^-5 M; set-up: scale not given: the % may be the effect or the level left; method in brief: as §1
[3] = Growth inhibition of human RPMI8266 cells
TK-10 = assay: Growth inhibition of human TK10 cells
PC-3 [4] = assay: Growth inhibition of human PC3 cells assessed tumor cell growth at 10^-5 M; set-up: scale not given: the % may be the effect or the level left; method in brief: as §1
SN12C [5] = assay: Growth inhibition of human SN12C cells
OVCAR-3 = assay: Growth inhibition of human OVCAR3 cells assessed tumor cell growth at 10^-5 M; set-up: scale not given: the % may be the effect or the level left; method in brief: as §1
Malme-3M [6] = assay: Growth inhibition of human MALME-3M cells
U-251 [7] = assay: Growth inhibition of human U251 cells
SK-OV-3 = assay: Growth inhibition of human SKOV3 cells assessed tumor cell growth at 10^-5 M; set-up: scale not given: the % may be the effect or the level left; method in brief: as §1
PC-3 [8] = assay: Growth inhibition of human PC3 cells
HCT-116 [9] = assay: Growth inhibition of human HCT116 cells assessed tumor cell growth at 10^-5 M; set-up: scale not given: the % may be the effect or the level left; method in brief: as §1
KM12 [10] = assay: Growth inhibition of human KM12 cells
SR = assay: Growth inhibition of human SR cells assessed tumor cell growth at 10^-5 M; set-up: scale not given: the % may be the effect or the level left
Method in brief: (§2)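 Single-dose screen at 10^-5 M across the 60 human tumor cell line panel, run to NCI standards. The value is the percent growth of each cell line in the presence of compound. Compounds active at this dose moved on to five-concentration testing (10^-4 to 10^-8 M).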

SN12C [11] = assay: Growth inhibition of human SN12C cells assessed tumor cell growth at 10^-5 M; set-up: scale not given: the % may be the effect or the level left; method in brief: as §1
SF-295 [12] = assay: Growth inhibition of human SF295 cells
UO-31 [13] = assay: Growth inhibition of human UO31 cells
MDA-MB-468 [14] = assay: Growth inhibition of human MDA-MB-468 cells
NCI-H522 = assay: Growth inhibition of human NCI-H522 cells
NCI-H460 [15] = assay: Growth inhibition of human NCI-H460 cells
HCT-116 [16] = assay: Growth inhibition of human HCT116 cells
NCI-H460 [17] = assay: Growth inhibition of human NCI-H460 cells assessed tumor cell growth at 10^-5 M; set-up: scale not given: the % may be the effect or the level left; method in brief: as §1
UACC-257 = assay: Growth inhibition of human UACC257 cells assessed tumor cell growth at 10^-5 M; set-up: scale not given: the % may be the effect or the level left; method in brief: as §2
LOX IMVI = assay: Growth inhibition of human LOXIMVI cells
T47D = assay: Growth inhibition of human T47D cells assessed tumor cell growth at 10^-5 M; set-up: scale not given: the % may be the effect or the level left; method in brief: as §2
SK-MEL-5 = assay: Growth inhibition of human SK-MEL-5 cells assessed tumor cell growth at 10^-5 M; set-up: scale not given: the % may be the effect or the level left; method in brief: as §1
OVCAR-8 = assay: Growth inhibition of human OVCAR8 cells
KM12 [18] = assay: Growth inhibition of human KM12 cells assessed tumor cell growth at 10^-5 M; set-up: scale not given: the % may be the effect or the level left; method in brief: as §1
HOP-92 = assay: Growth inhibition of human HOP92 cells assessed tumor cell growth at 10^-5 M; set-up: scale not given: the % may be the effect or the level left; method in brief: as §1
EKVX [19] = assay: Growth inhibition of human EKVX cells assessed tumor cell growth at 10^-5 M; set-up: scale not given: the % may be the effect or the level left; method in brief: as §1
K562 = assay: Growth inhibition of human K562 cells
U-251 [20] = assay: Growth inhibition of human U251 cells assessed tumor cell growth at 10^-5 M; set-up: scale not given: the % may be the effect or the level left; method in brief: as §2
ACHN = assay: Growth inhibition of human ACHN cells assessed tumor cell growth at 10^-5 M; set-up: scale not given: the % may be the effect or the level left; method in brief: as §1
RXF 393 = assay: Growth inhibition of human RXF393 cells assessed tumor cell growth at 10^-5 M; set-up: scale not given: the % may be the effect or the level left; method in brief: as §1
HCT-15 = assay: Growth inhibition of human HCT15 cells assessed tumor cell growth at 10^-5 M; set-up: scale not given: the % may be the effect or the level left; method in brief: as §1
MOLT-4 = assay: Growth inhibition of human MOLT4 cells assessed tumor cell growth at 10^-5 M; set-up: scale not given: the % may be the effect or the level left; method in brief: as §1
HL-60(TB) = assay: Growth inhibition of human HL-60(TB) cells
A498 = assay: Growth inhibition of human A498 cells
SNB-19 = assay: Growth inhibition of human SNB19 cells
CAKI-1 [21] = assay: Growth inhibition of human Caki1 cells
HOP-62 = assay: Growth inhibition of human HOP62 cells assessed tumor cell growth at 10^-5 M; set-up: scale not given: the % may be the effect or the level left; method in brief: as §1
A549 = assay: Growth inhibition of human A549 cells assessed tumor cell growth at 10^-5 M; set-up: scale not given: the % may be the effect or the level left; method in brief: as §1
SW-620 = assay: Growth inhibition of human SW620 cells
COLO 205 = assay: Growth inhibition of human COLO205 cells
UO-31 [22] = assay: Growth inhibition of human UO31 cells assessed tumor cell growth at 10^-5 M; set-up: scale not given: the % may be the effect or the level left; method in brief: as §2
NCI/ADR-RES = assay: Growth inhibition of human NCI/ADR-RES cells
DU-145 [23] = assay: Growth inhibition of human DU145 cells assessed tumor cell growth at 10^-5 M; set-up: scale not given: the % may be the effect or the level left; method in brief: as §1
MDA-MB-435 = assay: Growth inhibition of human MDA-MB-435 cells
CAKI-1 [24] = assay: Growth inhibition of human Caki1 cells assessed tumor cell growth at 10^-5 M; set-up: scale not given: the % may be the effect or the level left; method in brief: as §1
MDA-MB-468 [25] = assay: Growth inhibition of human MDA-MB-468 cells assessed tumor cell growth at 10^-5 M; set-up: scale not given: the % may be the effect or the level left; method in brief: as §1
DU-145 [26] = assay: Growth inhibition of human DU145 cells
M14 = assay: Growth inhibition of human M14 cells
MCF7 = assay: Growth inhibition of human MCF7 cells assessed tumor cell growth at 10^-5 M; set-up: scale not given: the % may be the effect or the level left; method in brief: as §1
MDA-MB-231 = assay: Growth inhibition of human MDA-MB-231 cells
EKVX [27] = assay: Growth inhibition of human EKVX cells
[28] = read-out: LC50 (the source's name)

O=C1/C(=C\c2ccccn2)c2ccccc2N1c1c(Cl)cccc1Cl
Activity (Malme-3M [1]): 67.26% | Activity (SF-295 [2]): 12.33% | GI50 [3]: 2.2 µM | CC50 [3, 28]: > 100 µM | GI50 (TK-10): 3 µM | CC50 (TK-10; [28]): 50.1 µM | Activity (PC-3 [4]): 31.44% | GI50 (SN12C [5]): 2.2 µM | CC50 (SN12C [5]; [28]): 58.8 µM | Activity (OVCAR-3): 27.36% | GI50 (Malme-3M [6]): 1.9 µM | CC50 (Malme-3M [6]; [28]): 16.9 µM | GI50 (U-251 [7]): 1.8 µM | CC50 (U-251 [7]; [28]): 7.4 µM | Activity (SK-OV-3): 39.19% | GI50 (PC-3 [8]): 2.2 µM | CC50 (PC-3 [8]; [28]): 93.3 µM | Activity (HCT-116 [9]): -94.37% | GI50 (KM12 [10]): 1.8 µM | CC50 (KM12 [10]; [28]): 6.3 µM | Activity (SR): -4.3% | Activity (SN12C [11]): 18.08% | GI50 (SF-295 [12]): 1.7 µM | CC50 (SF-295 [12]; [28]): 13.8 µM | GI50 (UO-31 [13]): 1.4 µM | CC50 (UO-31 [13]; [28]): 6 µM | GI50 (MDA-MB-468 [14]): 0.9 µM | CC50 (MDA-MB-468 [14]; [28]): 7.4 µM | GI50 (NCI-H522): 1.6 µM | LC50 (concentration killing 50% of cells) (NCI-H522): 7.5 µM | GI50 (NCI-H460 [15]): 1.8 µM | CC50 (NCI-H460 [15]; [28]): 7 µM | GI50 (HCT-116 [16]): 1.7 µM | CC50 (HCT-116 [16]; [28]): 6.9 µM | Activity (NCI-H460 [17]): -29.25% | Activity (UACC-257): 59.3% | GI50 (LOX IMVI): 1.7 µM | CC50 (LOX IMVI; [28]): 6.4 µM | Activity (T47D): 12.74% | Activity (SK-MEL-5): 23.68% | GI50 (OVCAR-8): 2.1 µM | CC50 (OVCAR-8; [28]): > 100 µM | Activity (KM12 [18]): -2.11% | Activity (HOP-92): -7.93% | Activity (EKVX [19]): 27.21% | GI50 (K562): 3.9 µM | CC50 (K562; [28]): > 100 µM | Activity (U-251 [20]): -2.48% | Activity (ACHN): 19.58% | Activity (RXF 393): -35.21% | Activity (HCT-15): 12.58% | Activity (MOLT-4): 3.8% | GI50 (HL-60(TB)): 3.8 µM | CC50 (HL-60(TB); [28]): > 100 µM | GI50 (A498): 2.9 µM | CC50 (A498; [28]): 72.4 µM | GI50 (SNB-19): 2.2 µM | CC50 (SNB-19; [28]): 32.3 µM | GI50 (CAKI-1 [21]): 1.3 µM | CC50 (CAKI-1 [21]; [28]): 7.4 µM | Activity (HOP-62): 5.17% | Activity (A549): 50.33% | GI50 (SW-620): 1.9 µM | CC50 (SW-620; [28]): 6.7 µM | GI50 (COLO 205): 2.3 µM | LC50 (COLO 205): > 100 µM | Activity (UO-31 [22]): 16.75% | GI50 (NCI/ADR-RES): 3 µM | CC50 (NCI/ADR-RES; [28]): > 100 µM | Activity (DU-145 [23]): -0.09% | GI50 (MDA-MB-435): 1.8 µM | CC50 (MDA-MB-435; [28]): 61.6 µM | Activity (CAKI-1 [24]): -1.37% | Activity (MDA-MB-468 [25]): -17.24% | GI50 (DU-145 [26]): 2.1 µM | CC50 (DU-145 [26]; [28]): 9.1 µM | GI50 (M14): 1.7 µM | CC50 (M14; [28]): 7.7 µM | Activity (MCF7): -10.81% | GI50 (MDA-MB-231): 2 µM | CC50 (MDA-MB-231; [28]): 29.5 µM | GI50 (EKVX [27]): 2 µM | CC50 (EKVX [27]; [28]): > 100 µM
